The target of experiment [1] is T1, Estrogen receptor (Mus musculus) (UniProt O08537+P19785). The experiment can be described thus: Uterotrophic effect in mice at 10 ug dose. The format is functional, tissue-based. More on the design: unit not given here. As to conditions: Uterus. An outline of the steps: (§1)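 Immature female NMRI mice, 20 days old, 10 per group, given daily sc injections of 0.1 mL olive oil solution for 3 days. Uteri removed 24 h after the last dose, fixed in Bouin's solution, washed, dried and weighed. Antiestrogenic testing measured inhibition of estrone-stimulated uterine growth.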

Experiment [2] addresses T1, Estrogen receptor (Mus musculus). The experiment can be described thus: Uterotrophic effect in mice at 0.1 ug dose. It counts as functional, tissue-based. On the set-up: unit not given here. As to conditions: Uterus. The method in brief:
as §1

Experiment [3] has the same target. Description: Uterotrophic effect in BD2F mice bearing transplantable hormone dependent MXT at 0.8 mg dose. It counts as functional, tissue-based. The method in brief:
(§2)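 MXT-bearing female BD2F1 mice (10 per group) dosed sc in olive oil three times weekly for 6 weeks from the day after tumor transplantation. Uteri excised at sacrifice and dry weight determined; values given as mean ± SD.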

The target is the same in experiment [4]. Description: Uterotrophic effect in mice at 1 ug dose. As to conditions: Uterus. The format is functional, tissue-based. More on the design: unit not given here. The method in brief:
as §1

The species entered for experiment [5] is Mus musculus. The experiment can be described thus: Relative average tumor wet weight in treated compared to untreated mice at 4 mg dose. The format is functional. The method in brief: (§3)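 Syngeneic female BD2F1 mice (8–10 weeks) received sc trocar implants of 1–2-mm³ MXT tumor pieces, 10 per group. Treatment began the next day: sc doses in olive oil (solution or suspension), three times weekly for 6 weeks. Tamoxifen-treated control group included. Tumor wet weight measured at sacrifice; expressed as % T/C versus untreated controls.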

Experiment [6] addresses T1, Estrogen receptor (Mus musculus). Description: (§4) Uterotrophic effect in mice at 0 ug dose. The format is functional, tissue-based. More on the design: unit not given here. As to conditions: Uterus. An outline of the steps:
as §1

Experiment [7] shares this target. Description: Uterotrophic effect in BD2F mice bearing transplantable hormone dependent MXT at 4 mg dose. The format is functional, tissue-based. An outline of the steps: as §2
The species entered for experiment [8] is Mus musculus. The experiment can be described thus: Relative average tumor wet weight in treated compared to untreated mice at 0.8 mg dose. It counts as functional. The method in brief:
(§5)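 MXT mammary tumor pieces of 1-2 mm³ from syngeneic donors were implanted sc by trocar into female BD2F₁ mice aged 8-10 weeks (20.0 ± 1.7 g), groups of 10. From the next day, compound in olive oil was given sc three times weekly for 6 weeks. Tumor wet weight was measured at the end and expressed as % T/C.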

The target of experiment [9] is T1, Estrogen receptor (Mus musculus). The experiment can be described thus: (§6) Uterotrophic effect in mice at 100 ug dose. The format is functional, tissue-based. On the set-up: unit not given here. As to conditions: Uterus. An outline of the steps:
as §1

For experiment [10], the species on record is Mus musculus. Description: Relative average tumor wet weight in treated compared to untreated mice at 13.84 mg dose. The format is functional. An outline of the steps:
as §5

Experiment [11] is filed under the species Mus musculus. Description: Relative average tumor wet weight in treated compared to untreated mice at 2.77 mg dose. It counts as functional. An outline of the steps: as §3
In experiment [12] the target is T1, Estrogen receptor (Mus musculus). The experiment can be described thus: Uterotrophic effect in mice at 500 ug dose. It counts as functional, tissue-based. On the set-up: unit not given here. The conditions noted are these: Uterus. The method in brief: as §1
Experiment [13] shares this target. The description is as §4. The format is functional, tissue-based. On the set-up: unit not given here. As to conditions: Uterus. The method in brief:
as §1
The source holds these as a separate data set.

Experiment [14] shares this target. Description: Uterotrophic effect in BD2F mice bearing transplantable hormone dependent MXT at 2.77 mg dose. It counts as functional, tissue-based. The method in brief:
as §2

The target is the same in experiment [15]. Description: Anti-uterotrophic effect in mice at 5 ug dose. The format is functional. The method in brief: (§7)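 Immature female NMRI mice, 20 days old (14.5 ± 1.2 g), randomized into groups of 10. Each received a daily sc injection of compound in 0.1 mL olive oil for 3 days, given together with estrone. Uteri were taken 24 h after the last injection, fixed in Bouin's solution, washed, dried and weighed. The read-out was inhibition of estrone-stimulated uterine growth.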

The target is the same in experiment [16]. The experiment can be described thus: Anti-uterotrophic effect in mice at 25 ug dose. It counts as functional. An outline of the steps: as §7
For experiment [17] the target is unchanged. Description: Uterotrophic effect in mice at 1000 ug dose. It counts as functional, tissue-based. The conditions noted are these: Uterus. The method in brief: as §1
Experiment [18] has the same target. Description: Uterotrophic effect in mice at 25 ug dose. It counts as functional, tissue-based. More on the design: unit not given here. The conditions noted are these: Uterus. The method in brief: as §1
Experiment [19] has the same target. The experiment is described as §6. The format is functional, tissue-based. As to conditions: Uterus. The method in brief:
as §1

Experiment [20] has the same target. The experiment can be described thus: Uterotrophic effect in mice at 5 ug dose. The format is functional, tissue-based. The conditions noted are these: Uterus. An outline of the steps:
as §1

Experiment [21] shares this target. Description: Uterotrophic effect in BD2F mice bearing transplantable hormone dependent MXT at 13.84 mg dose. It counts as functional, tissue-based. An outline of the steps: as §2
For experiment [22] the target is unchanged. As to conditions: Uterus.
For experiment [23] the target is unchanged. As to conditions: Uterus. This is another data set of the same source.
Experiment [24] shares this target.
The target is the same in experiment [25]. This is another data set of the same source.
Experiment [26] has the same target. As to conditions: Uterus. This is another data set of the same source.
Experiment [27] has the same target. The conditions noted are these: Uterus. This is another data set of the same source.
Experiment [28] has the same target. As to conditions: Uterus. This is another data set of the same source.
Experiment [29] shares this target. This is another data set of the same source.
Experiment [30] shares this target. This is another data set of the same source.
Experiment [31] has the same target. This is another data set of the same source.
The target is the same in experiment [32]. As to conditions: Uterus. This is another data set of the same source.
Experiment [33] shares this target. The conditions noted are these: Uterus. The source holds these as a separate data set.
Experiment [34] shares this target. As to conditions: Uterus. This is another data set of the same source.

SMILES strings stand for the structures.

T1 sequence (O08537 whole entry, looked up): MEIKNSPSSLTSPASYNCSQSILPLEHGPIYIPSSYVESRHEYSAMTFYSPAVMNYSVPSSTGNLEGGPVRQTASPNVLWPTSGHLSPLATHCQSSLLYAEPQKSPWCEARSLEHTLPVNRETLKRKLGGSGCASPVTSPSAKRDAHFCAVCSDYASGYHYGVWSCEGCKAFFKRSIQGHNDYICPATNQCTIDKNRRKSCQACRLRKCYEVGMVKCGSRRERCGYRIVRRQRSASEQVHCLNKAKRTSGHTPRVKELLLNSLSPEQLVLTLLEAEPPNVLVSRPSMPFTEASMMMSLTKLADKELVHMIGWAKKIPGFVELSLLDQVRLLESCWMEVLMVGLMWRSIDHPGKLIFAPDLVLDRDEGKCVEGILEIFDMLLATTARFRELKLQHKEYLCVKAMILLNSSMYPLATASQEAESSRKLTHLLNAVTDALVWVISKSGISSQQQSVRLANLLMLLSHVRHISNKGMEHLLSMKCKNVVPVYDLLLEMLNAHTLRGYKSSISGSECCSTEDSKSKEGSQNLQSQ
T1 sequence (P19785 whole entry, looked up): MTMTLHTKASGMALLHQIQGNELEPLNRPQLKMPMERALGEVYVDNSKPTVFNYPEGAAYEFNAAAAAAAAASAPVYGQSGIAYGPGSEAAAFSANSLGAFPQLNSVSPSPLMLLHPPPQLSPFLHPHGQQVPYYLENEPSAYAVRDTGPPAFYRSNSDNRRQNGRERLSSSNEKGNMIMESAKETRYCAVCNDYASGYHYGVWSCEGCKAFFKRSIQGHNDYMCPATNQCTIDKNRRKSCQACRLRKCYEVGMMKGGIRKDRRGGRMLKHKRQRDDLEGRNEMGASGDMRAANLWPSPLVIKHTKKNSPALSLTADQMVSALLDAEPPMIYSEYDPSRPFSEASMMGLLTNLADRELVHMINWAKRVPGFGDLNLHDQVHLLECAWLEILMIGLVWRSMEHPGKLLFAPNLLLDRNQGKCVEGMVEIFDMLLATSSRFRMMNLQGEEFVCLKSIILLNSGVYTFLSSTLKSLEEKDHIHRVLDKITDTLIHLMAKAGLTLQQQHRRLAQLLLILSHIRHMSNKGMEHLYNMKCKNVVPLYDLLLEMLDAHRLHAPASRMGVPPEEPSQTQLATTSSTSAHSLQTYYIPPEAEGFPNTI

With `Oc1ccc([C@H]([C@H](c2ccc(O)cc2)C(F)(F)F)C(F)(F)F)cc1`, the Effect came out at 35.4 in experiment [1], 46.9 in experiment [2], 42.5 in experiment [4] and 10.8 in experiment [6]. Further, the Uterus effect is 136 in [3] and 188 in [7]. The TC in the experiment listed under Mus musculus [5] was found to be 7.2%; in the experiment filed under Mus musculus [8], 21.3%.
Usually inhibition stands for the share of the control response that was lost under treatment. With `C[C@H](c1ccc(O)cc1)[C@@H](C)c1ccc(O)cc1`, the Effect in [1] amounted to 28; in experiment [9] it was 45.1; in experiment [12] it was 56.5; in [13], 14.8; in experiment [2], 17.7; in experiment [4], 22.6. Besides, the Effect came out at 34.8 in experiment [17]; 11.8 in experiment [6]; 36 in experiment [18]; 42.2 in experiment [19]; 33.6 in [20]. In addition, the TC is given as 23.1% in the experiment filed under Mus musculus [10] and 68.5% in the experiment listed under Mus musculus [11]. Besides, the Uterus effect amounted to 79.9 in [14] and 77.6 in [21]. Also, the figures for the inhibition in experiment [15] and in experiment [16] were 23.8% and 14.1%, respectively.
As for `C[C@]12CC[C@@H]3c4ccc(O)cc4CC[C@H]3[C@@H]1CCC2=O`, the Effect in [22] came to 47.3; in [23], 46.8; in [24], 39.5; in [25], 39.5; in [26] it was 46.4; in experiment [27], 39.8. For the same molecule, the Effect turned out to be 46.6 in experiment [28]; 39.3 in experiment [29]; 41.8 in experiment [30]; 39.5 in experiment [31]; 45.6 in experiment [32]; 49 in [33]. Further, the Effect in experiment [34] was determined as 46.8.

The record behind these values is ChEMBL document CHEMBL1123408, “Influence of alkyl-chain fluorination on the action of mammary tumor inhibiting 2,3-bis(hydroxyphenyl)butanes and 2,3-bis(hydroxyphenyl)but-2-enes” (1986).
